# Hep lipid drop – hepatic lipid droplet formation modulation. AML12 mouse hepatocytes, oleate lipid droplets, BODIPY imaging. 240,000 compounds, 0.4% hits. inhibition, % at 6.5 µM;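 active = lipid droplet intensity inhibited by at least 50%, with more than 500 cells counted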
#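 Test system: AML12 mouse liver cells; schedule: overnight exposure; technique: high-content imaging of BODIPY-stained droplets and DAPI nuclei; read-out: % inhibition of corrected integrated BODIPY droplet signal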
# SR-BI DiI inh – mouse SR-BI HDL lipid transfer inhibition | Q61009 | ldlA[mSR-BI] CHO cells, DiI-HDL uptake fluorescence, 3 h | inhibition, % at 12.5 µM | 320,000 compounds, 0.96% hits | AID 488896;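 active = mean replicate inhibition of at least 70% and a set share of replicates each scoring 70 or more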;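 also: 0% = median of neutral control wells and 100% = median of positive control wells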
# Target sequence (Q61009 whole entry, looked up): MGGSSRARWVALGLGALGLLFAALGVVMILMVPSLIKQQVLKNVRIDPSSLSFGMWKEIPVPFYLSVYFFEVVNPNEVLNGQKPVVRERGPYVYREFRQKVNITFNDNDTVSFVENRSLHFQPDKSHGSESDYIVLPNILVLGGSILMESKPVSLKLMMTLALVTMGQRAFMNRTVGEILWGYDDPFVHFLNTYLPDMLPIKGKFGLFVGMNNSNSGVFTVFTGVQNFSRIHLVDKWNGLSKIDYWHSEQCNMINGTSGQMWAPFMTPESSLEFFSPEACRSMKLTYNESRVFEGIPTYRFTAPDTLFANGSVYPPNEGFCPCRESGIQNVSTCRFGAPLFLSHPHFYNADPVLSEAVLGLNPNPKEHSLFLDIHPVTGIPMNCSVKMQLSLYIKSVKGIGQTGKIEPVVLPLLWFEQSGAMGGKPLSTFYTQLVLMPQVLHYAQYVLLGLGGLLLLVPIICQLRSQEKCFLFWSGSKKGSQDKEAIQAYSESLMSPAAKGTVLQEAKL
# SMARCA2 activ – increases SMARCA2 function in MMTV reporter cells. 370,000 compounds, 1% hits. activation, % at 9.1 µM. MG213 cells, MMTV-luciferase reporter, dexamethasone, overnight; in the data active = activation above about 7.8%;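 also: 0% = vehicle wells and 100% = reference activator wells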
# SR-BI DiI-HDL act – enhances SR-BI lipid uptake from DiI-HDL | CHO ldlA[mSR-BI] cells, DiI-HDL uptake fluorescence, 3 h; 100 = double the neutral-control signal | activation, % at 12.5 µM | 320,000 compounds, 0.096% hits;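 active = mean replicate activation of at least 60% and every replicate at or above 60%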;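 also: 0% = median plate neutral-control signal and 100% = twice that signal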
#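 Test system: SR-BI-overexpressing, LDLR-lacking CHO cells; Medium: Ham's F12 with 0.5% BSA, HEPES 25 mM, pH 7.4; Schedule: 3 h, 37 °C; Technique: bottom-read fluorescence, 550/595 nm.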
# Yeast superoxide – yeast age-related superoxide inhibition as caloric restriction mimetic; S. cerevisiae aged cells, superoxide DHE fluorescence; stronger effect = lower value; superoxide response (% of plate mean), % at 10 µM; 330,000 compounds, 0.18% hits; AID 2690;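 active = superoxide response under a set limit, about three screen SD below normal, cut at about 65% in these data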;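 also: yeast aged for seven days with compound at 30 °C before DHE staining; 100% = average MFI of all compound-treated wells on the plate with controls excluded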
# AHR act – activators of human aryl hydrocarbon receptor; AHR-responsive luciferase reporter cells, luminescence; activation, % at 5 µM; 320,000 compounds, 2.5% hits; in the data active = activation above about 47%;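 also: 0% = vehicle wells and 100% = reference agonist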
# * = called active by the depositor; . = no result shown. Sampled rows, rich in hits. Any-hit rate of the full collection: about 4.3%.
SMILES,Hep lipid drop,SR-BI DiI inh,SMARCA2 activ,SR-BI DiI-HDL act,Yeast superoxide,AHR act
COC(=O)c1cc2c(c3c4cc(OC)ccc4n(S(=O)(=O)c4cccc(C)c4)c13)C(=O)N(C)C2,.,.,-2,.,.,.
C[C@@H]1CNC(=O)c2c(C(=O)N3CCN(c4ccccc4)CC3)ncn21,.,.,-2,.,.,.
CC(/C=N\Nc1nnc2c(n1)[nH]c1c(C)cccc12)=C\c1ccco1,.,-20,3,20,113,57*
COC(=O)C[C@H]1CC[C@H]2[C@H](COc3ccc(NS(=O)(=O)c4cccc(F)c4)cc3C(=O)N2C)O1,.,.,-4,.,.,.
COc1ccc(-c2csc(NC(=O)c3cccc(N4C(=O)CCC4=O)c3)n2)cc1OC,.,72*,-5,-72,86,0
CCOc1cc(C(=O)Nc2cc(C)on2)cc(OCC)c1OCC,-2,44,-3,-44,105,64*
COc1ccc(N2CN=C3SCC(=O)N3C2)cc1,17,-10,-5,10,94,13
C[C@@H]1CN(c2ccc(N3CCN(C(=O)OC(C)(C)C)C[C@@H]3C)cc2C#N)C[C@H](C)O1,.,.,-4,.,.,.
CCCCC(=O)N1CCN(C(=O)c2ccc3nc(C)n(C4CCCC4)c3c2)CC1,.,.,-5,.,.,.
CCOc1cccc(C(=O)Nc2ccc(N3CCCC3)cc2)c1,-11,75*,1,-75,101,4
COc1cc(O)sc1C=Nc1ccc(Cl)cc1,-2,28,6,-28,90,48*
CC(C)n1cc(/C=C2/NC(=O)NC2=O)c2ccccc21,0,59,5,-59,102,74*
COc1ccccc1CNC(=O)Cc1ccc(OC)c(OC)c1,-2,-22,-1,22,100,12
O=C(O)Cc1sc(Nc2cccc3ccccc23)nc1-c1ccc(Cl)cc1,-2,14,-1,-14,106,56*
CCc1ccc(N2C(=O)c3cc(N4CCOCC4)c([N+](=O)[O-])cc3C2=O)cc1,0,.,.,.,90,-3
O=c1c2ccccc2nnn1CSc1ccccc1,-45,-1,7,1,94,60*
O=C(Nc1ccccc1F)c1oc2ccccc2c1NC(=O)C1CC1,-4,4,-3,-4,102,57*
COC(=O)c1ccc2c(=O)n(CCCCCC(=O)NC3CCCCC3)c(=O)[nH]c2c1,.,.,-1,.,.,.
CCCCCCCCN1C(=O)[C@@H](CC(=O)NCCC(C)C)C[C@@]2(C(=O)OC)C1=C[C@H](C(C)(C)C)O[C@@H]2C,.,.,7,.,.,.
O=c1c2ccccc2nc(-c2ccccc2)n1CCCn1ccnc1,4,-12,-9,12,98,56*
COCCn1c(=NC(=O)CCS(=O)(=O)c2ccccc2)sc2c(OC)ccc(OC)c21,5,-12,0,12,88,51*
COc1ccc(/C=N/Nc2cc(C)nc(-n3nc(C)cc3C)n2)c(OC)c1,-4,79*,-4,-79,92,41
COC(=O)c1ccc(/C=C2\Oc3ccccc3NC2=O)cc1,12,32,-1,-32,98,8
CC(NC(=O)Nc1ccc2c(c1)OCO2)C1CCCO1 (configuration not stated),4,-19,0,19,89,66*
Oc1[nH]c2ccccc2c1N=NC(=S)NCC1CCCO1 (configuration not stated),4,0,0,0,109,3
SMILES,Hep lipid drop,SR-BI DiI inh,SMARCA2 activ,SR-BI DiI-HDL act,Yeast superoxide,AHR act
Cc1ccc(N/N=C(\C#N)C(=O)c2ccsc2)cc1,-8,-13,0,13,85,37
CCc1ccc(NC(=O)CNC(=O)[C@@H]2Cc3ccccc3CN2)cc1,3,-10,-3,10,107,4
Cc1ccc(Nc2c([N+](=O)[O-])c(=O)oc3ccccc23)cc1,-5,30,-2,-30,106,0
CCOc1cc(/C=C2/NC(=S)NC2=O)ccc1OCc1ccc([N+](=O)[O-])cc1,-29,73*,0,-73,85,-1
CCOC(=O)C1=CCN(S(=O)(=O)c2ccc(Cl)cc2)C1c1ccc(Cl)c(Cl)c1 (configuration not stated),.,.,-4,.,.,.
CCOc1ccc(-c2c(C(=O)N/N=C/c3c[nH]c4ccccc34)nnn2-c2nonc2N)cc1,-47,88*,-2,-88,107,19
CCNC(=S)N/N=C/c1cc(Br)cc(Br)c1OC,1,49,-1,-49,87,63*
Cn1c(=O)c2c(ncn2CC(=O)N/N=C/C=C\c2ccccc2[N+](=O)[O-])n(C)c1=O,17,.,.,.,96,15
O=[N+]([O-])c1ccc(O)c(/C=N/NC(=S)Nc2ccc(Cl)cc2Cl)c1,-33,105*,-3,-105,102,11
Cc1ccc(CNC(=O)c2ccc(N3CCC4(CC3)CC(c3cccc(Br)c3)=NO4)c(N)c2)cc1,.,85*,-3,-85,113,2
CCc1nc2ccccc2c2nc3ccccc3n12,9,29,0,-29,107,51*
CC(=O)c1sc(N/N=C\c2ccc(N(C)C)cc2)nc1C,14,9,5,-9,96,57*
O=C1[C@@H](CCc2ccccc2)[C@@H]2c3ccccc3C=NN2[C@@H]2c3ccccc3C=NN12,.,.,-2,.,.,.
Fc1ccc(C2=Nn3c(nnc3C3CCCCC3)SC2)cc1,.,.,-7,.,.,.
COc1cccc(NC(=O)N(C)C[C@H]2OCc3ccccc3-c3c(n(C)c4ccccc34)C(=O)N([C@H](C)CO)C[C@H]2C)c1,.,.,-4,.,.,.
COc1cc(/C=C2/NC(=O)NC2=O)cc(Br)c1OCc1ccccc1,12,48,0,-48,96,59*
Cc1cc(N2O[C@]34C=C[C@]25C[C@@H](O)CC[C@]5(C)C3CC[C@]2(C)[C@@H]([C@H](C)/C=C/[C@H](C)C(C)C)CC[C@H]24)no1 (some centres not stated),.,3,1,-3,57*,.
O=C(NC1CCCCN(Cc2cccc(C(F)(F)F)c2)C1=O)c1ccc(-c2ccccc2)cc1 (configuration not stated),.,.,-3,.,.,.
Nn1c(SCC(=O)Nc2ccc(C(=O)O)cc2)nnc1-c1ccco1,.,.,0,.,.,.
COc1cc2[nH]c(=S)nc(NCc3cccs3)c2cc1OC,-6,36,1,-36,90,60*
Cc1ccc(NC2=NC3(CCCCC3)N=C(N)N2)c(C)c1,-13,-19,-3,19,100,5
Cc1[nH]c(=O)[nH]c(=O)c1CCSSCCc1c(C)[nH]c(=O)[nH]c1=O,.,.,-1,.,.,.
COc1ccc(OC)c2sc(NNC(=O)C3COc4ccccc4O3)nc12 (configuration not stated),-13,11,-2,-11,109,57*
Cc1ccc(-n2c(SCc3nc4ccccc4[nH]3)nnc2-c2ccccn2)cc1,.,.,0,.,.,.
